This is a sample that favours compounds with a hit; in the whole collection about 1.9% have one here.
Hep lipid drop = modulators of hepatic lipid droplet formation | inhibition, % at 6.5 µM | 0.4% of 240,000 active | AID 1656 | AML12 mouse hepatocytes, oleate lipid droplets, BODIPY imaging;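 active = lipid droplet intensity inhibited by at least 50%, with more than 500 cells counted; inconclusive = wells with under 300 cells, treated as cytotoxic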
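Material – AML12 mouse liver cells · Also added – oleate loading, 100 µM · Compound dosing – 6.5 µM single-point dosing · Times – overnight treatment with compound plus oleate · Measured by – fluorescence imaging, 20x objective, two fields per well · Read-out – percent inhibition of filter-corrected integrated lipid droplet intensity per well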
TAG inh = inhibitors of triacylglycerol accumulation | H9c2 cells, Nile Red lipid (TAG) fluorescence; cells loaded with 200 µM oleic acid | inhibition, % at 12.5 µM | 0.66% of 230,000 active | AID 651582;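 active = pattern-corrected inhibition of lipid staining of at least 50% with the nuclear-stain viability signal not falling by more than 50%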;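 also: 0% = DMSO wells and 100% = triacsin C control wells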
aSyn UTR inh = MLPCN primary screen, SNCA 5' untranslated region | alpha-synuclein 5'UTR reporter, inhibitor activity | inhibition, % (tested at 7.5 µM) | 0.82% of 300,000 active; in the data active = inhibition above about 60%; inconclusive = no clear call, values can overlap the other calls;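 also: H4 neuroglioblastoma cells stably carrying SNCA 5'UTR luciferase fusion; 0% = DMSO wells and 100% = positive control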
APP 5UTR inh = APP translation inhibition. inhibition, % at 2 µM. SH-SY5Y APP 5'UTR-luciferase reporter, luminescence. 0.82% of 190,000 active. AID 1285;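 active = inhibition above a set limit, derived from the sample mean plus 3 SD, cut at about 45% in these data; inconclusive = one replicate passes the limit while the other fails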
Jurkat NFkB inh = inhibitors of the PMA/ionomycin-induced NF-kB reporter in Jurkat cells | PMA/ionomycin-induced NF-kB luciferase reporter, luminescence | inhibition, % at 4 µM | 0.53% of 330,000 active | AID 435003; in the data active = inhibition above about 50%
697 NFkB inh = inhibitors of the PMA/ionomycin-induced NF-kB reporter in 697 B cells | 697 B-cell NF-kB luciferase reporter, 16 h | inhibition, % at 4 µM | 0.33% of 330,000 active; in the data active = inhibition above about 35%
Jurkat NFkB conf = inhibitors of the PMA/ionomycin-induced NF-kB reporter in Jurkat cells, retest | shares compounds with Jurkat NFkB inh | Jurkat NF-kB luciferase, 16 h | inhibition, % at 4 µM | 27% of 2,700 active | AID 435020;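 active = inhibition reaching about 45% at 4 µM in either replicate, limit read from the data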;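 also: plate controls were PMA/ionomycin stimulated DMSO wells for no effect and unstimulated DMSO wells for full effect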
Numbers without * were called inactive; ? = inconclusive; nt = not tested or not shown.

SMILES	Hep lipid drop	TAG inh	aSyn UTR inh	APP 5UTR inh	Jurkat NFkB inh	697 NFkB inh	Jurkat NFkB conf
CCN(CC)C(=O)c1cccc(-c2csc(C(C)(O)c3ccc(OC)cc3)n2)c1 (stereo unspecified)	nt	10	nt	nt	nt	nt	nt
CCNC(=O)C1(C)CCCN(C(=O)c2oc3ccccc3c2C)C1 (stereo unspecified)	nt	8	nt	nt	nt	nt	nt
COc1ccc(C(=O)c2sc(Nc3ccccc3)nc2C)cc1	-31	nt	-32	nt	-9	-14	nt
CCCCNCCCOc1ccc(C)cc1Br	1	nt	7	-9	15	-6	nt
O=C(NCC(c1ccco1)N1CCc2ccccc21)C(=O)Nc1ccc(F)cc1F (stereo unspecified)	nt	-8	-7	nt	60*	-23	16
CC(C)C[C@@H](CN)NC(=O)c1nc[nH]c1C(=O)N[C@@H](C)C(=O)CNC[C@H](C)NC(=O)c1nc[nH]c1C(=O)N[C@@H](CC(C)C)C(=O)O	nt	3	nt	nt	nt	nt	nt
CCOc1ccc(NC(=O)CCNS(=O)(=O)c2ccc3c(c2)oc(=O)n3C)cc1	-2	nt	-4	nt	0	-2	nt
COC(=O)[C@H](CCSC)NC(=O)Cn1cc(C)c(=O)[nH]c1=O	nt	1	nt	nt	nt	nt	nt
C=CCn1c2ccccc2c2nnc(SCCN3CCOCC3)nc21	-6	-1	17	nt	3	-1	nt
Clc1ccc2nc(-c3ccc(Br)s3)cn2c1	2	2	-26	-230	-179	-151	-100
O=C(O)C(c1ccccc1)c1ccccc1	nt	nt	10	nt	15	14	nt
Cc1ccc(NC(=S)N(CCCN2CCCC2)Cc2cccn2Cc2ccc(Cl)cc2)cc1C	-10	25	45	-9	-26	-3	nt
O=C(c1ccccc1)c1nn(-c2ccc(Cl)cc2)c(=O)cc1C(F)(F)F	nt	24	-219	-6	98*	-131	80*
CCC[C@H]1NC(=O)[C@H](C)N(C)C(=O)C(C)(C)C(=O)C(C)NC(=O)[C@H](Cc2ccc(OC)cc2)N(C)C(=O)[C@H](C(C)C)N(C)C(=O)CNC(=O)[C@H](CC(C)C)N(C)C(=O)CNC(=O)[C@H]([C@@H](C)CC)OC(=O)[C@H]1C (stereo partly specified)	nt	nt	nt	nt	82*	-28	42
COc1ccc(OCC(=O)Nc2nccs2)cc1	-26	-5	16	-104	-81	8	nt
Cc1ccc(C(C(=O)NC2CCCC2)N(C(=O)c2csnn2)C2CCCC2)o1 (stereo unspecified)	nt	nt	-22	-17	3	-1	nt
COC(=O)CSc1nc2ccc(C)cc2cc1C#N	18	5	-72	-119	-180	-153	-111
Cc1ccc(C2=NN3C(C2)c2ccccc2OC32C(=O)Nc3ccccc32)cc1 (stereo unspecified)	nt	-15	-148	-204	-167	-196	-101
COc1cc(NC(=O)N2CCNC2=O)cc(C(=O)Nc2cccc(C(F)(F)F)c2)c1	12	nt	68*	nt	67*	-8	51*
O=C1c2cccc3c([N+](=O)[O-])ccc(c23)C(=O)N1O	-15	nt	-35	nt	15	3	nt
N#Cc1ccccc1NC(=O)CSc1cn[nH]n1	-6	nt	-18	nt	-2	20	nt
N#CC1C=Cc2ccccc2N1C(=O)c1ccccc1 (stereo unspecified)	3	-3	-1	nt	-4	28	nt
Cc1cccc(N2CCN(C(=O)c3ccc4[nH]c(C)c(C)c4c3)CC2)c1C	nt	34	nt	nt	56*	-37	52*
COc1ccc(NC(=O)C(=O)NCCC2CCCCN2S(=O)(=O)c2ccc(F)cc2)cc1 (stereo unspecified)	nt	10	-44	nt	60*	-39	23
Cc1ccc(C(=O)OCC(=O)Nc2ccc(C)c(S(=O)(=O)N3CCCCC3)c2)o1	nt	-13	nt	nt	nt	nt	nt
SMILES	Hep lipid drop	TAG inh	aSyn UTR inh	APP 5UTR inh	Jurkat NFkB inh	697 NFkB inh	Jurkat NFkB conf
Nc1cc2c(cc1Br)-c1ccccc1C2=NO	nt	4	nt	nt	nt	nt	nt
CN1CCC(NCCC(c2ccc(F)cc2)c2ccc(Cl)cc2)CC1 (stereo unspecified)	-47	nt	22	nt	72*	19	29
CC(C)[C@@H]1NC(=O)c2cc([N+](=O)[O-])cc(I)c2NCCCC[C@@H](C(=O)NC(CC(=O)O)C(N)=O)NC(=O)[C@H](CO)NC1=O (stereo partly specified)	-2	nt	nt	3	nt	nt	nt
O=C(/C=C\c1ccco1)Nc1cc([N+](=O)[O-])ccc1F	?	nt	97*	94*	68*	-31	17
COc1cccc2sc(Nc3nc(-c4ccccn4)cs3)nc12	nt	47	52	84*	98*	-132	32
CCn1c(/C=C/Nc2ccccc2)[n+](CC)c2ccc(Cl)cc21	-14	nt	-46	3	58*	-27	9
NS(=O)(=O)c1ccc2nc(NC(=O)Nc3ccccc3F)sc2c1	-45	nt	-50	nt	-164	-224	-112
CCOc1ccc2nc(N3CCCCCC3)sc2c1	nt	nt	-36	-194	-234	-236	-148
COC(=O)c1ccccc1NC(=O)CSc1nc(C)cc(C)n1	-22	-5	-7	0	13	-3	nt
COC(=O)c1c(-c2ccc(SC)cc2)sc2ccc(OC)cc12	nt	-61	nt	nt	-153	-166	-90
COc1ccc(CCNc2cc(N3CCN(C(=O)c4ccccc4F)CC3)ccc2[N+](=O)[O-])cc1OC	nt	nt	18	4	58*	-16	67*
O=C(O)c1ccc(NC2CC(=O)N(Cc3ccccc3)C2=O)cc1 (stereo unspecified)	3	-2	-20	-26	-7	-6	nt
CCOC(=O)N1CCN(c2c(NCc3ccc(Cl)cc3)c(=O)c2=O)CC1	nt	43	15	36	50	-25	nt
Cc1ccc(C(=O)NC2CCCC2)s1	8	nt	-24	nt	9	-10	nt
Cc1ccc(OCCCNCCO)c(Br)c1	0	-1	9	-5	81*	-8	35
Cc1ccc(CNC(=O)CN2C(=O)CSc3ccc(S(=O)(=O)N4CCCCC4)cc32)cc1	-23	nt	5	nt	-12	-19	nt
Cc1ccc(S(=O)(=O)N2CC(C)C(=O)CC2C)cc1 (stereo unspecified)	-20	nt	-6	nt	-9	7	nt
COc1ccc(OCC(O)CNC(=O)Nc2ccc(F)cc2)cc1 (stereo unspecified)	0	6	19	nt	-3	11	nt
NCCCNc1nc(N)c([N+](=O)[O-])c(NC2CCCCC2)n1	-46	nt	49	nt	91*	-66	20
Cc1cccc(CC2CC(=O)N(c3ccc(C)cc3Br)C2=O)c1 (stereo unspecified)	-12	nt	1	nt	2	-22	nt
Nc1ccc(-c2nc3cc(N)ccc3s2)cc1	-6	8	nt	-186	-174	-94	-42
CCn1c(SCC(=O)N2CCCCC2C)nc2c1c(=O)n(C)c(=O)n2C (stereo unspecified)	-16	nt	29	nt	-9	6	nt
O=C(Nc1ccccc1)c1sc(Cl)nc1-c1ccccc1	7	nt	-51	2	11	5	nt

From PubChem
